Test results taken from ChEMBL document CHEMBL3414559, “Novel C-4 heteroaryl 13-cis-retinamide Mnk/AR degrading agents inhibit cell proliferation and migration and induce apoptosis in human breast and prostate cancer cells and suppress growth of MDA-MB-231 human breast and CWR22Rv1 human prostate tumor xenografts in mice” (J Med Chem, 2015).
Calls of active or inactive are those of the source. The rule behind the calls is not given here.

Experiments:
[1] = Growth inhibition of human SKBR3 cells at 10 uM by MTT assay; assay type: functional; conditions: SK-BR-3, read-out: GI
MDA-MB-468 [2] = assay: Growth inhibition of human MDA-MB-468 cells at 10 uM by MTT assay; assay type: functional; conditions: read-out: GI
MCF7 [3] = assay: Growth inhibition of human MCF7 cells at 10 uM by MTT assay; assay type: functional; conditions: read-out: GI
MDA-MB-231 [4] = assay: Growth inhibition of human MDA-MB-231 cells at 10 uM by MTT assay; assay type: functional; conditions: read-out: GI
MCF7 [5] = assay: Induction of apoptosis in human MCF7 cells assessed as increase in c-PARP formation at 0.63 uM to 20 uM after 24 hrs by SDS-PAGE and Western blotting method; assay type: functional, cell-based
Procedure, shortened: (§1)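 Breast cancer cells in RPMI 1640 with 10% FBS treated 24 h at indicated concentrations, DMSO vehicle control; equal protein loaded on SDS–PAGE and immunoblotted for Mnk1, Mnk2, peIF4E, eIF4E and cleaved PARP; blots reprobed for GAPDH as loading control.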

[6] = Growth inhibition of human CWR22Rv1 cells by MTT assay; assay type: functional, CWR22R; conditions: 22Rv1
Procedure, shortened: (§2)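 Cells grown in RPMI 1640 with 10% FBS, plated at 2500 cells/well, treated across a dose range; growth read by MTT. GI50 taken from dose–response curves by nonlinear regression, at least three independent experiments.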

MDA-MB-468 [7] = assay: Reduction in peIF4E protein expression in human MDA-MB-468 cells at 0.63 uM to 20 uM after 24 hrs by SDS-PAGE and Western blotting method; assay type: functional, cell-based
Procedure, shortened: (§3)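 MCF-7, MDA-MB-231 and MDA-MB-468 cells, kept in RPMI 1640 with 10% FBS, were exposed for 24 h to a range of concentrations, with DMSO vehicle controls. Equal protein from lysates was separated by SDS–PAGE and probed for Mnk1, Mnk2, peIF4E, eIF4E and cPARP. GAPDH reprobing served as loading control.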

MDA-MB-468 [8] = assay: Reduction in Mnk2 protein expression in human MDA-MB-468 cells at 0.63 uM to 20 uM after 24 hrs by SDS-PAGE and Western blotting method; assay type: functional, cell-based; procedure, shortened: as §1
MDA-MB-231 [9] = assay: Growth inhibition of human MDA-MB-231 cells by MTT assay; assay type: functional; procedure, shortened: as §2
MDA-MB-231 [10] = assay: Induction of apoptosis in human MDA-MB-231 cells assessed as increase in c-PARP formation at 0.63 uM to 20 uM after 24 hrs by SDS-PAGE and Western blotting method; assay type: functional, cell-based; procedure, shortened: as §1
MDA-MB-468 [11] = assay: Growth inhibition of human MDA-MB-468 cells by MTT assay; assay type: functional; procedure, shortened: as §2
MDA-MB-468 [12] = assay: Effect on total eIF4E protein expression in human MDA-MB-468 cells at 0.63 uM to 20 uM after 24 hrs by SDS-PAGE and Western blotting method; assay type: functional, cell-based; procedure, shortened: as §1
MCF7 [13] = assay: Reduction in peIF4E protein expression in human MCF7 cells at 0.63 uM to 20 uM after 24 hrs by SDS-PAGE and Western blotting method; assay type: functional, cell-based; procedure, shortened: as §3
MDA-MB-231 [14] = assay: Effect on total eIF4E protein expression in human MDA-MB-231 cells at 0.63 uM to 20 uM after 24 hrs by SDS-PAGE and Western blotting method; assay type: functional, cell-based; procedure, shortened: as §1
MCF7 [15] = assay: Effect on total eIF4E protein expression in human MCF7 cells at 0.63 uM to 20 uM after 24 hrs by SDS-PAGE and Western blotting method; assay type: functional, cell-based; procedure, shortened: as §1
LNCaP [16] = assay: Reduction in Mnk1 protein expression in human LNCAP cells at 0.6 uM to 20 uM after 24 hrs by SDS-PAGE and Western blotting method; assay type: functional, cell-based
Procedure, shortened: (§4)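 LNCaP cells (RPMI 1640, 10% FBS) exposed 24 h to 0.6–20 μM, DMSO vehicle control; equal protein on SDS–PAGE, immunoblotted for fAR, Mnk1/2, peIF4E, cyclin D1 and cleaved PARP; β-actin reprobe for loading.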

LNCaP [17] = assay: Induction of apoptosis in human LNCAP cells assessed as increase in c-PARP formation at 0.6 uM to 20 uM after 24 hrs by SDS-PAGE and Western blotting method; assay type: functional, cell-based; procedure, shortened: as §4
PC-3 = assay: Inhibition of cell migration of human PC3 cells at 5 uM after 24 hrs by wound healing assay; assay type: functional, cell-based
Procedure, shortened: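 Cells (5 × 10⁵ per well) grown to confluence, monolayer scratched at time zero, then exposed to 5 μM for 24 h; initial and final wounds photographed at 100×.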

LNCaP [18] = assay: Reduction in fAR protein expression in human LNCAP cells at 0.6 uM to 20 uM after 24 hrs by SDS-PAGE and Western blotting method; assay type: functional, cell-based
Procedure, shortened: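 LNCaP cells were treated for 24 h across 0.6–20 μM, with vehicle (DMSO) controls. Equal protein from lysates was run on SDS–PAGE and immunoblotted for fAR, Mnk1/2, peIF4E, cyclin D1 and cleaved PARP. Blots were reprobed for β-actin as loading control.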

MDA-MB-468 [19] = assay: Reduction in Mnk1 protein expression in human MDA-MB-468 cells at 0.63 uM to 20 uM after 24 hrs by SDS-PAGE and Western blotting method; assay type: functional, cell-based; procedure, shortened: as §1
[20] = biological target: T1, Androgen receptor (Homo sapiens) (UniProt P10275); conditions: LNCaP, at 10 µM
T1 sequence (whole entry): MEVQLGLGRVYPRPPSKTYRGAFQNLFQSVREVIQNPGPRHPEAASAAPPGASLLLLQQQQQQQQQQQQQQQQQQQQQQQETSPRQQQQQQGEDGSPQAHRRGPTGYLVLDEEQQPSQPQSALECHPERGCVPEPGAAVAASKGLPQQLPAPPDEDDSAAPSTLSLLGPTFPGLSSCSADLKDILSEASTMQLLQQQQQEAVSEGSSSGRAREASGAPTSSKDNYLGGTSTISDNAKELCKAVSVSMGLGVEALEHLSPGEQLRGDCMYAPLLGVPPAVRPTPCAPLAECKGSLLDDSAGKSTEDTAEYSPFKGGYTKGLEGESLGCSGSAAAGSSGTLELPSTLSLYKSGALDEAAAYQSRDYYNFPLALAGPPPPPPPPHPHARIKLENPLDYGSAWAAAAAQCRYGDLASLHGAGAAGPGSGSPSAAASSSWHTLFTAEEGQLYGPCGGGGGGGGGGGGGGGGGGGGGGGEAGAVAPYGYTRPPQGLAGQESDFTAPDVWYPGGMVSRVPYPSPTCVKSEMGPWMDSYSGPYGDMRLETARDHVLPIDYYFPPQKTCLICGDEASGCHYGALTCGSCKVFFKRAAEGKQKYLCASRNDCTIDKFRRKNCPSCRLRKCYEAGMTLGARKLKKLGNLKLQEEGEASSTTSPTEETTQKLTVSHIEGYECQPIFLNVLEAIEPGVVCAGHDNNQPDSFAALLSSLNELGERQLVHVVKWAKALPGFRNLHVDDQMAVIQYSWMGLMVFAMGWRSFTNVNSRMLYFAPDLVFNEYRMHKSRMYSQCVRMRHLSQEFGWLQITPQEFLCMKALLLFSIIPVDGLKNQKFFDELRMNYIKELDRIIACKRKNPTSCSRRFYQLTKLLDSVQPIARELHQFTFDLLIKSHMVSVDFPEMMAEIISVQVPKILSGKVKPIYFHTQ

MCF7 [21] = assay: Reduction in Mnk1 protein expression in human MCF7 cells at 0.63 uM to 20 uM after 24 hrs by SDS-PAGE and Western blotting method; assay type: functional, cell-based; procedure, shortened: as §1
MDA-MB-231 [22] = assay: Reduction in Mnk2 protein expression in human MDA-MB-231 cells at 0.63 uM to 20 uM after 24 hrs by SDS-PAGE and Western blotting method; assay type: functional, cell-based; procedure, shortened: as §1
MCF7 [23] = assay: Reduction in Mnk2 protein expression in human MCF7 cells at 0.63 uM to 20 uM after 24 hrs by SDS-PAGE and Western blotting method; assay type: functional, cell-based; procedure, shortened: as §1
LNCaP [24] = assay: Reduction in Mnk2 protein expression in human LNCAP cells at 0.6 uM to 20 uM after 24 hrs by SDS-PAGE and Western blotting method; assay type: functional, cell-based; procedure, shortened: as §4
MCF7 [25] = assay: Growth inhibition of human MCF7 cells by MTT assay; assay type: functional; procedure, shortened: as §2
[26] = Growth inhibition of human PC3 cells by MTT assay; assay type: functional; conditions: PC-3; procedure, shortened: as §2
LNCaP [27] = assay: Induction of apoptosis in human LNCAP cells assessed as reduction in cyclin D1 levels at 0.6 uM to 20 uM after 24 hrs by SDS-PAGE and Western blotting method; assay type: functional, cell-based; procedure, shortened: as §4
[28] = Growth inhibition of human SKBR3 cells by MTT assay; assay type: functional; conditions: SK-BR-3; procedure, shortened: as §2
MDA-MB-231 [29] = assay: Reduction in Mnk1 protein expression in human MDA-MB-231 cells at 0.63 uM to 20 uM after 24 hrs by SDS-PAGE and Western blotting method; assay type: functional, cell-based; procedure, shortened: as §1
LNCaP [30] = assay: Effect on total eIF4E protein expression in human LNCAP cells at 0.6 uM to 20 uM after 24 hrs by SDS-PAGE and Western blotting method; assay type: functional, cell-based
LNCaP [31] = assay: Growth inhibition of human LNCAP cells by MTT assay; assay type: functional; procedure, shortened: as §2
MDA-MB-468 [32] = assay: Induction of apoptosis in human MDA-MB-468 cells assessed as increase in c-PARP formation at 0.63 uM to 20 uM after 24 hrs by SDS-PAGE and Western blotting method; assay type: functional, cell-based; procedure, shortened: as §1
MDA-MB-231 [33] = assay: Reduction in peIF4E protein expression in human MDA-MB-231 cells at 0.63 uM to 20 uM after 24 hrs by SDS-PAGE and Western blotting method; assay type: functional, cell-based; procedure, shortened: as §3
MDA-MB-231 [34] = assay: Antitumor activity against human MDA-MB-231 cells xenografted in SCID mouse assessed as inhibition of tumor growth at 20 mg/kg, ip dosed once daily for 5 days per week for 28 days; assay type: functional; conditions: MDA-MB-231, ip, in the assay text read “athymic nude mouse” for “SCID mouse”, route intraperitoneal, read-out: TGI
Procedure, shortened: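 Athymic nude female mice with subcutaneous MDA-MB-231 tumors (10 × 10⁶ cells; ~100 mm³ at randomization, n = 6/group) dosed ip once daily, 5 days/week for 28 days, in 40% β-cyclodextrin/ddH₂O; vehicle controls. %T/C computed as median tumor volume treated vs control at day 28 × 100. Body weight monitored.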

## COc1cccc(C2=CCC(C)(C)C(/C=C/C(C)=C/C=C/C(C)=C\C(=O)NCc3ccc(O)cc3)=C2C)c1
[1]
  inhibition of growth at 10 µM: ≥ 40%
MDA-MB-468 [2]
  inhibition of growth at 10 µM: ≥ 40%
MCF7 [3]
  inhibition of growth at 10 µM: ≥ 40%
MDA-MB-231 [4]
  inhibition of growth at 10 µM: ≥ 40%

## COc1cccc(C2=CCC(C)(C)C(/C=C/C(C)=C/C=C/C(C)=C\C(=O)NCCc3ccc(O)cc3)=C2C)c1
[1]
  inhibition of growth at 10 µM: ≥ 40%
MDA-MB-468 [2]
  inhibition of growth at 10 µM: ≥ 40%
MCF7 [3]
  inhibition of growth at 10 µM: ≥ 40%
MDA-MB-231 [4]
  inhibition of growth at 10 µM: ≥ 40%

## CC1=C(/C=C/C(C)=C/C=C/C(C)=C\C(=O)Nc2ccccc2)C(C)(C)CCC1n1ccnc1 (stereo not drawn)
MCF7 [5]
  Activity: Dose-dependent effect
[6]
  GI50: 1280 nM
MDA-MB-468 [7]
  inhibition: Dose-dependent effect
MDA-MB-468 [8]
  inhibition: Dose-dependent effect
MDA-MB-231 [9]
  GI50: 1740 nM
MDA-MB-231 [10]
  Activity: Dose-dependent effect
MDA-MB-468 [11]
  GI50: 2540 nM
MDA-MB-468 [12]
  Activity: inactive
MCF7 [13]
  inhibition: Dose-dependent effect
MDA-MB-231 [14]
  Activity: inactive
MCF7 [15]
  Activity: inactive
LNCaP [16]
  inhibition: Dose-dependent effect
LNCaP [17]
  Activity: Active
PC-3
  inhibition: Active
LNCaP [18]
  inhibition: Dose-dependent effect
MDA-MB-468 [19]
  inhibition: Dose-dependent effect
[20]
  inhibition: Active
MCF7 [21]
  inhibition: Dose-dependent effect
MDA-MB-231 [22]
  inhibition: Dose-dependent effect
MCF7 [23]
  inhibition: Dose-dependent effect
LNCaP [24]
  inhibition: Dose-dependent effect
MCF7 [25]
  GI50: 1900 nM
[26]
  GI50: 8910 nM
LNCaP [27]
  Activity: Active
[28]
  GI50: 1730 nM
MDA-MB-231 [29]
  inhibition: Dose-dependent effect
LNCaP [30]
  Activity: inactive
LNCaP [31]
  GI50: 2690 nM
MDA-MB-468 [32]
  Activity: Dose-dependent effect
MDA-MB-231 [33]
  inhibition: Dose-dependent effect

## CC1=C(/C=C/C(C)=C/C=C/C(C)=C/C(=O)Nc2ccc(F)cc2)C(C)(C)CCC1n1ccnc1 (stereo not drawn)
MDA-MB-231 [34]
  inhibition in vivo at 20 mg/kg: 97%

## CC1=C(/C=C/C(C)=C/C=C/C(C)=C\C(=O)NCc2ccc(O)cc2)C(C)(C)CC=C1c1cccnc1
[1]
  inhibition of growth at 10 µM: ≥ 40%
MDA-MB-468 [2]
  inhibition of growth at 10 µM: ≥ 40%
MCF7 [3]
  inhibition of growth at 10 µM: ≥ 40%
MDA-MB-231 [4]
  inhibition of growth at 10 µM: ≥ 40%
